Screens as filed in PubChem BioAssay.
Most compounds without a hit are left out; they make up all but 2.2% or so of the library.
CHRM5 antagonist: CHRM5 antagonism in calcium assay; P08912; CHO-hM5 cells, Fluo-8 calcium fluorescence, ACh EC80; AID 624040; inhibition, % at 3 µM; 360,000 compounds, 0.59% hits;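 active = inhibition above a per-plate cutoff, the mean of that plate's test compounds plus 3 SD, cut at about 27% in these data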;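 also: 0% = acetylcholine EC80 with DMSO and 100% = DMSO without agonist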
Target sequence (P08912 whole entry, looked up): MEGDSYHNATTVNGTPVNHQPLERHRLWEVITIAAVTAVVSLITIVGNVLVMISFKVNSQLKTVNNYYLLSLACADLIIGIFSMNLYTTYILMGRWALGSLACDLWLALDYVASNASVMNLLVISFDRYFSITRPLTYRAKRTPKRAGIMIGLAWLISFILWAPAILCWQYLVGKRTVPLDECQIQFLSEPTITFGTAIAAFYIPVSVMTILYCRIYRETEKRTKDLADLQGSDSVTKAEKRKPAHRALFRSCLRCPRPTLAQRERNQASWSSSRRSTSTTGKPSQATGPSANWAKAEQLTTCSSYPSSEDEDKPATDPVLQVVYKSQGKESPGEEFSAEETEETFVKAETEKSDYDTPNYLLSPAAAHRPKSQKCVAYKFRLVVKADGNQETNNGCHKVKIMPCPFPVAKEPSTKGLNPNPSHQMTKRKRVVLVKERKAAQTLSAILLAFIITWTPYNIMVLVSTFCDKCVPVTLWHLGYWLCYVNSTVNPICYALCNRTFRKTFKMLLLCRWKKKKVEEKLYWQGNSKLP
CHRM1 antagonist: human CHRM1 antagonism | CHO-K1 hM1, Fluo-8 calcium fluorescence, ACh EC80 antagonist | inhibition, % at 3 µM | 360,000 compounds, 1.3% hits | AID 588852;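 active = percent inhibition above its own plate's cutoff, namely the mean of that plate's compound wells plus 3 SD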;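 also: peak over basal fluorescence ratio during 140 s after agonist addition; 0% = ACh EC80 plus DMSO and 100% = DMSO alone without agonist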
M5 ag: CHRM5 agonism in calcium assay. activation, % at 3 µM. CHO-K1 hM5 cells, Fluo-8 calcium fluorescence; 0% DMSO wells, 100% maximal acetylcholine response. P08912. AID 624037. 360,000 compounds, 0.19% hits;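 active = activation above the run's mean over test compounds plus 3 SD, cut at about 23% in these data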;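 also: signal is peak over basal fluorescence ratio across the kinetic read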
CHRM5 PAM: potentiates acetylcholine response at human M5 receptor; AID 624038; activation, % at 3 µM; 360,000 compounds, 0.3% hits; CHO-K1 hM5, Fluo-8 calcium, ACh EC20 PAM; 0% = ACh EC20, 100% = ACh EC100;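 active = activation above the run cutoff, the mean activation of all test compounds plus 3 SD, cut at about 18% in these data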
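System: CHO-K1 cell line with stable human muscarinic M5 receptor expression | Also added: EC20 acetylcholine as agonist stimulus | Compound: One concentration, 3 µM final (nominal) | Timing: Fluo-8 loading 80 min at 37 °C plus 30 min room temperature | Measured by: Fluo-8 calcium dye fluorescence, kinetic read | Read-out basis: % activation, ACh-normalized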
M1 PAM: human CHRM1 positive allosteric modulation. P11229. CHO-K1 hM1, Fluo-8 calcium fluorescence, ACh EC20; 0% = ACh EC20, 100% = maximal ACh. activation, % at 3 µM. 360,000 compounds, 0.088% hits. AID 588819; in the data active = activation above about 19%, passing the limit was not always enough
M1 ag: agonists of human M1 muscarinic receptor | activation, % at 3 µM | CHO-K1 hM1, Fluo-8 calcium fluorescence, agonist mode; 0% DMSO, 100% acetylcholine EC100 | 360,000 compounds, 0.33% hits;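 active = activation above the run's mean compound activation plus 3 SD, cut at about 16% in these data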;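 also: peak over basal fluorescence ratio within a 140 s kinetic read after compound addition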
Active calls of the source: *; . = no result shown.

SMILES | CHRM5 antagonist | CHRM1 antagonist | M5 ag | CHRM5 PAM | M1 PAM | M1 ag
CCOc1ccc(N/C(N)=N/c2nc(C)cc(C)n2)cc1 | 38.6* | 15.9 | 15.9 | -17.1 | -19.3 | 6.2
N#CCCN1CCN(C(=S)c2ccc(-c3cc(Cl)ccc3Cl)o2)CC1 | 3.9 | 30.3* | -6.9 | -14.0 | -9.5 | -3.3
COc1ccc(OC)c(-c2cc(C(=O)N3CCN(c4ncccn4)CC3)c3ccccc3n2)c1 | 31.1* | 25.6 | 2.2 | -20.6 | -6.9 | 0.4
CCCCN(CC)C(=O)c1cc2cc3ccc(OC)cc3nc2o1 | -0.6 | -7.6 | 16.5 | 41.7* | 5.1 | -0.7
C[C@H](NC(=O)[C@@H]1CCCN1C(=O)[C@@H]1CCCN1C(=O)OC(C)(C)C)c1ccccc1 | -1.5 | . | 2.9 | 3.9 | . | .
CCOC(=O)CN(C(=O)CN1CCC(n2nnc3cc(C)ccc32)CC1)c1ccccc1 | 1.0 | -33.8 | -4.3 | 4.4 | 2.9 | -4.9
CC1(OC(=O)C2CCCC2)C(=O)C=C2C=C(c3ccsc3)N(C3CCCC3)C=C2C1=O (configuration not stated) | 0.7 | 13.2 | 38.7* | -7.9 | -9.2 | 3.3
CCN1CCN(c2ccc(NC(=O)c3cccc(OCc4ccccc4)c3)cc2)CC1 | 33.0* | 81.1* | -7.7 | -19.2 | -21.1 | -4.2
CCc1nc2ccc(C(=O)Nc3cccc(NS(C)(=O)=O)c3)cn2c1N(C)CCCc1ccccc1 | 3.4 | 41.1* | -1.7 | -8.5 | -21.7 | -6.6
COc1cccc(N=Nc2ccc(O)c3ncccc23)c1 | 28.4* | 39.8* | 54.3* | -19.4 | -27.7 | 24.2*
COc1cc2[nH]c(=O)n(C3CCCCC3)c(=O)c2cc1OC | 1.1 | 12.4 | 0.1 | 0.3 | -5.2 | 0.2
CC(C)(C)NC(=O)Cn1nnc(-c2ccccc2NC(=O)c2cnccn2)n1 | -4.0 | -11.3 | -1.8 | 11.9 | 6.9 | -0.2
O=C1C=CC(=NN=C(c2ccccc2)c2ccccc2)C=C1 | -3.2 | 7.3 | 5.0 | -1.1 | 2.1 | 1.6
O=c1c2cc(N3CCOCC3)ccc2[nH]c(=S)n1CCCN1CCCCCC1 | 7.3 | 22.9* | -4.8 | -2.4 | -24.1 | -6.4
CC(C)CC1NC(=O)C(CC(C)C)N(CO)C1=O (configuration not stated) | -0.5 | -14.6 | 2.0 | 8.7 | 9.5 | -0.6
CCN(CC)c1ccc(/C=C2\SC(N)=NC2=O)cc1 | -9.8 | -9.6 | 3.8 | 11.1 | 5.8 | 5.5
CCC(=O)N1CCc2cc(S(=O)(=O)CCC(=O)NCc3ccc(C)cc3)ccc21 | 1.0 | -8.3 | -0.9 | 1.1 | 4.1 | -1.6
COc1ccc(S(=O)(=O)Nc2ccccc2Cl)cc1NC(C)=O | 12.5 | -0.5 | 1.1 | -11.5 | -4.9 | -6.3
Cc1noc(C)c1COc1ccccc1C(=O)NCCc1ccccc1 | -0.8 | -5.6 | 0.7 | -1.3 | 4.1 | -3.2
COc1ccccc1-n1c(N)c(C(=O)NCC2CCCO2)c2nc3ccccc3nc21 (configuration not stated) | -1.3 | -1.0 | -1.7 | -1.7 | -7.4 | -2.5
C/C=C(/C)C(=O)OC1CC(C)(C)C[C@H]2C3=CC[C@@H]4[C@@]5(C)CCC(O[C@@H]6O[C@@H](C(=O)O)[C@@H](O)C(O[C@@H]7OC[C@H](O)[C@@H](O)[C@@H]7O[C@@H]7OC(CO)C(O)[C@@H](O)[C@@H]7O)C6O[C@@H]6OC(CO)C(O)C(O)C6O)[C@@](C)(CO)[C@@H]5CC[C@]4(C)[C@]3(C)CC(O)[C@@]12CO (some centres not stated) | 10.0 | 73.5* | -3.4 | -5.6 | -36.5 | 62.0*
CCN1CCN(c2ccc(S(=O)(=O)N3CCOCC3)cc2NC(=O)CCC(C)C)CC1 | -1.8 | -8.2 | 1.0 | 3.0 | 5.5 | -4.9
COc1ccc(-c2cc(C(=O)N3CCN(c4ccccc4F)CC3)c3ccccc3n2)c(OC)c1 | 36.0* | 28.7* | -3.3 | -9.6 | -8.9 | 0.1
O=C(NC1CC1)c1ccc2c(c1)ncn2C1CCCC1 | 3.2 | -2.4 | -1.1 | -0.5 | 4.8 | -5.6
CCNc1nc(NC(C)C)nc(N(C)C#N)n1 | -0.2 | -20.2 | 1.9 | 5.0 | 14.4 | -2.9
Cc1cccc(C(=O)NN2C(=O)C3C(c4ccccc4)C=CC(c4ccccc4)C3C2=O)c1 (configuration not stated) | 20.4 | 89.1* | -7.4 | -23.5 | -22.0 | 3.4
O=C(NCC1CCCO1)NC1(C(F)(F)F)Oc2ccccc2O1 (configuration not stated) | -2.4 | 17.1 | -11.9 | 34.8* | -4.0 | -2.2
